Hits are enriched below; roughly 5.1% of the tested compounds scored in any of these assays.
STAT3 act: STAT3 signaling activation; U3A cells, IL-6 STAT3-luciferase reporter, luminescence; 100% = signal with IL-6 EC80 alone; activation (% of control), % at 5.6 µM; 190,000 compounds, 0.91% hits; AID 871;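 active = activation above the screen-wide mean of compound activation plus 3 SD, cut at about 130% in these data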;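 also: 0% = background luminescence of wells with medium and substrate only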
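Material: human U3A cells carrying STAT3-luciferase construct. Measured by: reporter luminescence signal. Timing: compound 1 h, then IL-6 6 h at 37 °C.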
NF-kB neuron act: raises NF-kB expression in human neuronal cells | 190,000 compounds, 1.6% hits | AID 1239 | fold change at 12.5 µM | NF-kB reporter expression; stronger effect = higher value; in the data active = fold change above about 3.3
STAT3 inh: reduces IL-6 driven STAT3 reporter signal | U3A cells, IL-6 STAT3-luciferase reporter, luminescence; host cell line lacks STAT1 | inhibition, % at 5.5 µM | 190,000 compounds, 0.89% hits;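 active = inhibition above the mean inhibition across all screened compounds plus 3 SD, cut at about 44% in these data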;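 also: 0% = DMSO only wells and 100% = 100 µM nifuroxazide control wells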
STAT1 activator: increases IFN-gamma driven STAT1 reporter signal; NIH 3T3 STAT1-luciferase reporter, luminescence; 100% = IFN-gamma alone, no compound; 200,000 compounds, 2.6% hits; activation (% of control), % at 5.5 µM;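 active = activation above the screen-wide mean activation plus 3 SD, cut at about 130% in these data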;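 also: raw ratio to IFN-gamma control signal so 100% means no change and 0% no light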
APP 5'UTR act: APP 5'UTR luciferase reporter activation; SH-SY5Y APP 5'UTR luciferase reporter, luminescence; zero percent = DMSO vehicle wells; 190,000 compounds, 1% hits; activation, % at 2 µM; AID 1276;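 active = activation above a set limit, based on mean plus 3 SD of controls, cut at about 140% in these data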
STAT1 inh: inhibitors of IFN-gamma induced STAT1 signaling. NIH 3T3 STAT1-luciferase reporter, luminescence. inhibition, % at 5.5 µM. 200,000 compounds, 0.35% hits;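 active = inhibition above a set limit, the mean inhibition across all tested compounds plus 3 SD, cut at about 34% in these data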;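 also: 0% = IFN-gamma with DMSO and 100% = IFN-gamma with 300 µM nifuroxazide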
Numbers without * were called inactive; . = no result given.

SMILES	STAT3 act	NF-kB neuron act	STAT3 inh	STAT1 activator	APP 5'UTR act	STAT1 inh
COc1cc2ccccc2cc1C(=O)OCC(=O)N1CCOCC1	92	1.1	14	101	24	-3
O=S(=O)(c1ccc(Cl)cc1)N1CCC(O)(CN2CCN(Cc3ccccc3)CC2)CC1	96	1.4	7	99	-16	1
N#C/C(=C/c1ccccc1)c1nn(CCO)c(N)c1C#N	109	1.1	-4	110	25	-11
O=C(Oc1oc(-c2ccco2)nc1C=Nc1ccccc1)c1ccoc1	100	2.3	6	104	-16	-4
Cc1ccc2nc(-c3cccc(S(=O)(=O)N(C)C)c3)cn2c1	98	2.4	4	136*	69	-40
COc1ccc(/C=C/C(O)=C(\C#N)c2nnc(N3CCOCC3)n2-c2ccccc2)cc1OC	105	1.1	3	94	3	5
CCOC(=O)c1cnc(Nc2nc3ccccc3o2)nc1CSc1ncccn1	98	.	7	102	-6	-2
Cc1ccc(C(=O)n2c(N)nc3ccccc32)cc1	12	2.7	103*	17	35	89*
Cc1cc(C)cc(N(CC(=O)Nc2ccc(-c3nc4ccc(C)cc4s3)cc2)S(C)(=O)=O)c1	94	1.2	2	142*	57	-46
Cc1ccc(C(=O)NC(=S)Nc2ccccc2N2CCCC2)cc1[N+](=O)[O-]	134*	0.73	-44	95	18	6
CCOCCCNC(=O)c1c(N)n(-c2ccc(S(N)(=O)=O)cc2)c2nc3ccccc3nc12	91	1	15	103	11	-3
CCOc1ccc(C(=O)Nc2ccc3c(c2)OCCO3)cc1[N+](=O)[O-]	82	1.1	23	98	19	1
COc1ccc(C(=O)N=c2sc3ccccc3n2C)cc1	134*	8.1*	-40	141*	163*	-46
O=C(NCCc1ccncc1)c1ccccc1F	98	1.1	6	101	12	-1
Cc1ccc(NC(=O)c2ccco2)c([N+](=O)[O-])c1	100	.	5	139*	39	-45
COc1ccc(NC(=O)c2cc3ccccc3o2)cc1	105	5.3*	1	146*	138*	-48
CCc1ccc(C2c3[nH]c4ccccc4c3CCN2C(=O)CN2CCN(CC)CC2)cc1 (centres undefined)	134*	0.67	-32	94	-2	5
Brc1ccc(-c2csc(/N=C/N3CCCC3)n2)cc1	83	1.4	21	132*	29	-34
Cn1nc(-c2ccccc2)c(/C=N/O)c1Cl	98	1.2	12	96	34	3
CCn1c(=O)c2cc(C(=O)N3CCOCC3)sc2c2ccccc21	103	0.76	5	96	22	4
Cc1ccc(-c2nnn3c2nc(NCCc2ccc(S(N)(=O)=O)cc2)c2ccccc23)cc1	123	0.87	-27	96	-4	4
Cc1nc(NCc2ccco2)c2c(C)c(C)sc2n1	139*	1.3	-47	193*	-4	-72
O=C(CCSc1ccccc1)Nc1nc2c(s1)CCCC2	113	1.9	-15	114	-1	-15
CC(C)c1ccc(-n2cnn(-c3ncccc3[N+](=O)[O-])c2=O)cc1	105	8.6*	-4	122	140*	-23
CCCOc1ccc(-c2cnc(N)s2)cc1	92	2.2	12	133*	88	-37
SMILES	STAT3 act	NF-kB neuron act	STAT3 inh	STAT1 activator	APP 5'UTR act	STAT1 inh
CC(=O)Nc1ccc(S(=O)(=O)N2CCNC(=O)CC2)cc1	101	0.99	0	98	2	3
Clc1ccc(/C(Cc2nc3ccccc3[nH]2)=N\Nc2ccccc2)cc1	100	2.6	6	136*	78	-43
Cc1ccc(-n2nc3ccc(N)cc3n2)cc1	102	2.7	1	150*	7	-52
CCC(=O)c1ccc(/C=C/c2nc3ccccc3n2C)o1	70	4.8*	40	112	125	-15
COc1ccccc1N1CCN(/N=C/C=C\c2ccco2)CC1	107	4*	-8	137*	73	-41
O=C(OCC(=O)c1c[nH]c2ccccc12)C1=COCCO1	121	2.4	-23	129*	37	-31
COc1ccccc1NC(=O)c1cc(C)nc2ccccc12	101	0.94	1	93	-8	6
N/C(=N\OC(=O)c1ccc2c(c1)OCO2)c1ccc([N+](=O)[O-])cc1	101	1.7	3	129*	49	-34
O=C(Cn1cc(C(=O)c2ccco2)c2ccccc21)Nc1ccccc1	92	0.85	10	92	-4	8
CCSc1nc(-c2ccc(OC)cc2)cc(-c2ccccc2)c1C#N	94	1	13	91	7	10
O=C(Nc1cccc(F)c1)c1cccc(S(=O)(=O)N2CCOCC2)c1	100	0.94	2	97	14	6
Clc1cccc(Nc2nc(-c3cccnc3)cs2)c1	157*	2.6	-64	139*	76	-45
Cc1ccc(CN2CCSc3sccc3C2=O)cc1	107	0.97	-2	110	5	-14
Cc1csc(NC(=O)c2ccc(C)o2)n1	105	2.1	-4	115	69	-17
Brc1ccc(Nc2nc(-c3cccnc3)cs2)cc1	165*	1.1	-72	131*	47	-38
COc1cccc(C(=O)N/N=c2\sc3ccccc3n2C)c1	94	0.94	8	106	-1	-7
O=C(O)c1ccc(/C=C/c2ccc3cccc(O)c3n2)cc1	92	3.2	12	96	89	3
CC(C)C(C(=O)Nc1ccccc1)N1C(=O)c2ccccc2C1=O (centres undefined)	88	1.2	19	98	-11	2
C=CCN=C1NN=C(c2ccc3c(c2)OCCO3)CS1	25	1.2	89*	40	58	64*
Cc1cccnc1NC(=O)c1c(O)c2ccccc2n(C)c1=O	133*	1.1	-39	105	-3	-5
Cc1ccc(-c2nc(-c3cccnc3)no2)c(C)c1	90	4.8*	13	147*	144*	-54
CN(C)C(=O)CN(c1ccc(F)c(Cl)c1)S(C)(=O)=O	135*	0.97	-38	94	3	7
Cc1cccc(-n2c(C)cc(/C=N/O)c2C)c1	103	1.1	-4	107	5	-7
COc1ccc(NC(=O)c2cc(-c3ccco3)on2)cc1	104	1.3	8	149*	-5	-55
COc1cc(/C=C(\C#N)C(=O)Nc2ccc(SC(F)F)cc2)cc(OC)c1OC	102	1.2	-5	97	.	3
COC(=O)[C@@H]1CCCN1C(=O)CCc1nnc(CCc2c[nH]c3ccccc23)o1	105	1.7	-4	100	-19	-1
COc1ccc(C(=O)CSc2ccc(-c3ccccc3)nn2)cc1	96	1.3	0	100	8	0
CN(C)/C=N/C(=S)Nc1ccc(Cl)cc1Cl	104	1.7	7	132*	13	-37

Assay outcomes deposited in PubChem BioAssay by several laboratories.
